Source: the M2OR odorant receptor database

Assays:
Conditions in all cases: stereoisomer not certain
OR4M1 H277N V279L L284H = system: OR4M1 H277N V279L L284H
Method in brief: (§1)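 Transient luciferase assays in mammalian cell lines were common, though methods varied by source. The values come from published papers and their supplementary material, with extra details from the original authors when needed. Responsive refers to a measured signal the original authors judged statistically different from baseline, and non-responsive (inactive) to the remainder.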

OR4M2 (Homo sapiens) = OR4M2 (Homo sapiens) (UniProt Q8NGB6)
Method in brief: as §1

OR4N2 (Homo sapiens) = OR4N2 (Homo sapiens) (UniProt Q8NGD1)
Method in brief: as §1

OR4N2 A57V I76T = system: OR4N2 A57V I76T
Method in brief: as §1

OR4N2 R260C F279L R290H = system: OR4N2 R260C F279L R290H
Method in brief: as §1

OR4N2 = system: OR4N2
Method in brief: as §1

OR4N4 (Homo sapiens) = OR4N4 (Homo sapiens) (UniProt Q8N0Y3)
Method in brief: as §1

OR4N5 (Homo sapiens) = OR4N5 (Homo sapiens) (UniProt Q8IXE1)
Method in brief: as §1

OR4M2B (Homo sapiens) = OR4M2B (Homo sapiens) (UniProt A0A0X1KG70)
Method in brief: as §1

OR4N4C (Homo sapiens) = OR4N4C (Homo sapiens) (UniProt A0A096LPK9)
Method in brief: as §1

Measured: odorant receptor agonist call;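 also: active if original authors judged signal statistically different from baseline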

Chain of OR4N5 (Homo sapiens) (Q8IXE1 whole entry): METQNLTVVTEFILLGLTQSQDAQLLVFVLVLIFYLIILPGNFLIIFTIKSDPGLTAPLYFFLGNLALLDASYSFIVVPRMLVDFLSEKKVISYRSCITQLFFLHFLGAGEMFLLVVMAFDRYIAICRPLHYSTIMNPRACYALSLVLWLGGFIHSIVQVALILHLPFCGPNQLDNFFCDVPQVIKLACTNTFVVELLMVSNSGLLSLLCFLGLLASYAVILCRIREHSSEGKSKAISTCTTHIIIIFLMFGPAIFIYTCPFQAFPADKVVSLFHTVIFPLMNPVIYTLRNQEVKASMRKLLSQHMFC
Chain of OR4N4 (Homo sapiens) (Q8N0Y3 whole entry): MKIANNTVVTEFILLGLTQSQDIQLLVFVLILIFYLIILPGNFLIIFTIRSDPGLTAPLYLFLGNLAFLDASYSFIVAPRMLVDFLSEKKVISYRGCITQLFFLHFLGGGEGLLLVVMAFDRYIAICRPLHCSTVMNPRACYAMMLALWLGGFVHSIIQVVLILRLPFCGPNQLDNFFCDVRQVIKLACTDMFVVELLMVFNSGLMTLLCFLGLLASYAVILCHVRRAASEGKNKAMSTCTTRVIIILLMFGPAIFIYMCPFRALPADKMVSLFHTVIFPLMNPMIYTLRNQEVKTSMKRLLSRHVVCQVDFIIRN
Chain of OR4N2 (Homo sapiens) (Q8NGD1 whole entry): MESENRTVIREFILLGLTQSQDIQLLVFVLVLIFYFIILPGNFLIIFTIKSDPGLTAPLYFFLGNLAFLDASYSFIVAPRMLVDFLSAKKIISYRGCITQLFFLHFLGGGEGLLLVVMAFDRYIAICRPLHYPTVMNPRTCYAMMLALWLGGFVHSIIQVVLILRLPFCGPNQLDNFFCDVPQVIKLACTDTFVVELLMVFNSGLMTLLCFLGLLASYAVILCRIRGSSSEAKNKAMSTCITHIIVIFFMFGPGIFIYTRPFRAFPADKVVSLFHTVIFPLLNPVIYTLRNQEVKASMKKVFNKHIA
Chain of OR4M2 (Homo sapiens) (Q8NGB6 whole entry): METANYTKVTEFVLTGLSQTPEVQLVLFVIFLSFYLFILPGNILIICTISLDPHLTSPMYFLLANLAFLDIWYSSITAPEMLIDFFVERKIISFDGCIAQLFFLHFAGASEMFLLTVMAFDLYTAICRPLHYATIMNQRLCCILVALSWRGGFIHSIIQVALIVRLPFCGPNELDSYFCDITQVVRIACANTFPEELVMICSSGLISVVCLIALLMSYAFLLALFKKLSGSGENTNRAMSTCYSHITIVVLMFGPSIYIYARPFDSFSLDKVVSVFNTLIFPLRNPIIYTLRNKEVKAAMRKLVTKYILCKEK
Chain of OR4N2 (as listed by the source): as the sequence (Q8NGD1 whole entry) above, with I76T counted along it
Chain of OR4N4C (Homo sapiens) (A0A096LPK9 whole entry): as the sequence (Q8N0Y3 whole entry) above, with M259I counted along it
Chain of OR4M2B (Homo sapiens) (A0A0X1KG70 whole entry): as the sequence (Q8NGB6 whole entry) above, with G96E, F225L, M239V, R284H counted along it

C=CCOC(=O)Cc1ccccc1
inactive: OR4M1 H277N V279L L284H | OR4M2 (Homo sapiens) | OR4N2 (Homo sapiens) | OR4N2 A57V I76T | OR4N2 R260C F279L R290H | OR4N2 | OR4N4 (Homo sapiens) | OR4N5 (Homo sapiens)

Cc1c([N+](=O)[O-])c(C)c([N+](=O)[O-])c(C(C)(C)C)c1[N+](=O)[O-]
inactive: OR4M2 (Homo sapiens) | OR4M2B (Homo sapiens) | OR4N2 (Homo sapiens) | OR4N4 (Homo sapiens) | OR4N4C (Homo sapiens) | OR4N5 (Homo sapiens)
